# Assay results as given in ChEMBL document CHEMBL4052629, “Scutellarin derivatives as apoptosis inducers: Design, synthesis and biological evaluation” (Eur J Med Chem, 2017).
# The source made the active and inactive calls. The calls are words filed in the database; no cut-off is given here.
# Legend:
# L02 [1] = test: Induction of apoptosis in human LO2 cells assessed as early apoptotic cells at 1.25 uM after 72 hrs by Annexin V-FITC/7-AAD or propidium iodide staining-based flow cytometric analysis (reference value: 3.65%); assay type: cell-based; conditions: l02, 72 h
# PC-3 [2] = test: Cell cycle arrest in human PC3 cells assessed as accumulation at G2/M phase at 0.16 uM after 72 hrs by propidium iodide staining-based flow cytometric analysis (reference value: 10.19%); assay type: functional
# How it was run: (§1)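 Concentrations used were 0, 0.3, 0.6 and 1.2 μM in HepG2 and 0, 0.16, 0.31 and 1.25 μM in PC-3, with untreated cells as control, for 72 h. Cells were trypsinized, washed in PBS, fixed in cold ethanol at 4 °C overnight, then incubated 30 min in PBS containing RNase A and propidium iodide. DNA content was read by flow cytometry to give phase distribution.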
# PC-3 [3] = test: Induction of apoptosis in human PC3 cells after 72 hrs by Annexin V-APC/7-AAD or propidium iodide staining-based flow cytometric analysis; assay type: functional, cell-based
# PC-3 [4] = test: Cell cycle arrest in human PC3 cells assessed as accumulation at G2/M phase at 1.25 uM after 72 hrs by propidium iodide staining-based flow cytometric analysis (reference value: 10.19%); assay type: functional; how it was run: as §1
# PC-3 [5] = test: Cell cycle arrest in human PC3 cells assessed as accumulation at G1 phase at 0.16 uM after 72 hrs by propidium iodide staining-based flow cytometric analysis (reference value: 53.36%); assay type: functional; how it was run: as §1
# PC-3 [6] = test: Induction of apoptosis in human PC3 cells assessed as cell shrinkage at 0.16 to 1.25 uM after 48 hrs by Hoechst 33258 staining-based fluorescent microscopic analysis; assay type: functional
# How it was run: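 PC-3 cells grown on sterile cover slips were exposed to 0, 0.16, 0.31 or 1.25 μM, or vehicle, for 48 h. Then fixed with 4% paraformaldehyde for 10 min, washed twice in PBS, stained with Hoechst 33258 for 5 min and washed again. Nuclei imaged at 350 nm excitation and 460 nm emission.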
# PC-3 [7] = test: Induction of apoptosis in human PC3 cells assessed as viable cells at 1.25 uM after 72 hrs by Annexin V-APC/7-AAD or propidium iodide staining-based flow cytometric analysis (reference value: 88.74%); assay type: functional; conditions: PC-3, 72 h, read-out: Activity
# PC-3 [8] = test: Induction of apoptosis in human PC3 cells assessed as early apoptotic cells at 1.25 uM after 72 hrs by Annexin V-APC/7-AAD or propidium iodide staining-based flow cytometric analysis (reference value: 4.09%); assay type: functional
# HepG2 [9] = test: Cell cycle arrest in human HepG2 cells assessed as accumulation at G1 phase at 0.3 uM after 72 hrs by propidium iodide staining-based flow cytometric analysis (reference value: 34%); assay type: functional; how it was run: as §1
# HepG2 [10] = test: Induction of apoptosis in human HepG2 cells assessed as nuclear fragmentation at 1.2 uM after 48 hrs by Hoechst 33258 staining-based fluorescent microscopic analysis; assay type: functional, cell-based
# How it was run: (§2)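 HepG2 cells grown on coverslips were treated for 48 h at 0.3, 0.6 or 1.2 μM, then fixed in 4% paraformaldehyde for 10 min. After PBS washes, cells were stained with Hoechst 33258 for 5 min and washed again. Nuclear morphology was examined by fluorescence imaging at 350 nm excitation and 460 nm emission.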
# HepG2 [11] = test: Induction of apoptosis in human HepG2 cells assessed as late apoptotic cells at 1.2 uM after 72 hrs by Annexin V-APC/7-AAD or propidium iodide staining-based flow cytometric analysis (reference value: 4.14%); assay type: functional
# HepG2 [12] = test: Induction of apoptosis in human HepG2 cells assessed as reduction in mitochondrial membrane potential at 0.6 uM after 48 hrs by JC-1 staining-based flow cytometric analysis (reference value: 1.6%); assay type: functional; set-up: scale not given: the % may be the effect or the level left
# How it was run: (§3)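 HepG2 cells cultured overnight, then incubated in triplicate with 0, 0.3, 0.6 or 1.2 μM, or vehicle, for 48 h. Stained with the cationic dye JC-1. Flow cytometry gave the percentage of cells with healthy versus collapsed mitochondrial membrane potential.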
# HepG2 [13] = test: Induction of apoptosis in human HepG2 cells assessed as reduction in Hsp27 expression levels at 2 uM after 24 hrs by membrane-based sandwich immunoassay; assay type: functional, cell-based
# How it was run: (§4)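 HepG2 cells treated at 2 μM for 24 h; protein extracts prepared per the kit protocol. Relative levels of 35 apoptosis-related proteins measured with a human apoptosis antibody array.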
# HepG2 [14] = test: Cell cycle arrest in human HepG2 cells assessed as accumulation at G2/M phase at 0.6 uM after 72 hrs by propidium iodide staining-based flow cytometric analysis (reference value: 21.4%); assay type: functional; how it was run: as §1
# HepG2 [15] = test: Cell cycle arrest in human HepG2 cells assessed as accumulation at G2/M phase at 0.3 uM after 72 hrs by propidium iodide staining-based flow cytometric analysis (reference value: 21.4%); assay type: functional; how it was run: as §1
# HepG2 [16] = test: Cell cycle arrest in human HepG2 cells assessed as accumulation at G2/M phase at 1.2 uM after 72 hrs by propidium iodide staining-based flow cytometric analysis (reference value: 21.4%); assay type: functional; how it was run: as §1
# HepG2 [17] = test: Induction of apoptosis in human HepG2 cells assessed as reduction in HO-1 expression levels at 2 uM after 24 hrs by membrane-based sandwich immunoassay; assay type: functional, cell-based; how it was run: as §4
# HepG2 [18] = test: Induction of apoptosis in human HepG2 cells assessed as reduction in survivin expression levels at 2 uM after 24 hrs by membrane-based sandwich immunoassay; assay type: functional, cell-based
# How it was run: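 HepG2 cells exposed to 2 μM for 24 h. Proteins extracted per kit protocol. Relative levels of 35 apoptosis-related proteins measured on a human apoptosis antibody array.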
# L02 [19] = test: Induction of apoptosis in human LO2 cells assessed as necrotic cells at 50 uM after 72 hrs by Annexin V-FITC/7-AAD or propidium iodide staining-based flow cytometric analysis (reference value: 1.99%); assay type: cell-based; conditions: l02, 72 h
# HepG2 [20] = test: Induction of apoptosis in human HepG2 cells assessed as chromatin condensation at 0.3 to 0.6 uM after 48 hrs by Hoechst 33258 staining-based fluorescent microscopic analysis; assay type: functional, cell-based; how it was run: as §2
# HepG2 [21] = test: Induction of apoptosis in human HepG2 cells assessed as reduction in mitochondrial membrane potential after 48 hrs by JC-1 staining-based flow cytometric analysis; assay type: functional, cell-based; how it was run: as §3
smiles,measurement,setting,value
COc1ccc(-c2cc(=O)c3c(O)c(OC)c(O[C@@H]4O[C@H](C(=O)NCCOc5no[n+]([O-])c5S(=O)(=O)c5ccccc5)[C@@H](O)[C@H](O)[C@H]4O)cc3o2)cc1,Activity,L02 [1],17.35%
same,Activity,PC-3 [2],11.62%
same,Activity,PC-3 [3],Dose-dependent effect
same,Activity,PC-3 [4],9.1%
same,Activity,PC-3 [5],50.05%
same,Activity,PC-3 [6],Active
same,viability at 1.25 µM,PC-3 [7],36.3%
same,Activity,PC-3 [8],14.91%
O=C(NCCCOc1no[n+]([O-])c1S(=O)(=O)c1ccccc1)[C@H]1O[C@@H](Oc2cc3oc(-c4ccc(OCc5ccccc5)cc4)cc(=O)c3c(O)c2OCc2ccccc2)[C@H](O)[C@@H](O)[C@@H]1O,Activity,HepG2 [9],32.13%
same,Activity,HepG2 [10],Active
same,Activity,HepG2 [11],39.16%
same,Activity,HepG2 [12],31.12%
same,Activity,HepG2 [13],Active
same,Activity,HepG2 [14],17.54%
same,Activity,HepG2 [15],20.73%
same,Activity,HepG2 [16],3.24%
same,Activity,HepG2 [17],Active
same,Activity,HepG2 [18],Active
same,Activity,L02 [19],2.27%
same,Activity,HepG2 [20],Active
same,Activity,HepG2 [21],Dose-dependent effect
